Measurements: ChEMBL document CHEMBL4251598, “Development of novel bis-pyrazole derivatives as antitumor agents with potent apoptosis induction effects and DNA damage” (Eur J Med Chem, 2018)
pIC50: −log10 of the molar value. Calls of active or inactive are those of the source. No cut-off for these calls is given here.

Tested on: SMMC-7721
Test: Induction of apoptosis in human SMMC7721 cells assessed as apoptotic cells at 3.2 uM after 72 hrs by FITC-Annexin-V/7AAD/propidium iodide staining based flow cytometry relative to control
Type: functional
Settings: not given
Method in brief: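 SMMC-7721 cells cultured overnight, then treated in triplicate with 0.2, 0.8 or 3.2 μM, vehicle, or ADM (3.2 μM) for 72 h. Stained with annexin V and PI (methods section: APC-annexin V/7-AAD) for 15 min at room temperature. Mean ± SD of three independent experiments.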

Structure (SMILES)	Activity
COc1cccc2c1C(=O)c1c(O)c3c(c(O)c1C2=O)C[C@@](O)(C(=O)CO)C[C@@H]3O[C@H]1C[C@H](N)[C@H](O)[C@H](C)O1.Cl [DOXORUBICIN HYDROCHLORIDE]	47.5%

Tested on: SMMC-7721
Test: Antiproliferative activity against human SMMC7721 cells after 72 hrs by MTT assay
Type: functional, cell-based
Settings: SMMC-7721, 72 h
Method in brief: (§1)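 Cells in DMEM with 10% FBS, 10^4 cells/mL, adhered overnight at 37 °C, 5% CO2. Treated in triplicate with a range of concentrations for 72 h. MTT (5 mg/mL solution) added for the last 4 h, formazan dissolved in DMSO, absorbance read at 570 nm. IC50 calculated from percent inhibition. Mean ± SD of three independent experiments.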

Structure (SMILES)	pIC50
Cc1nn(C)c(Oc2ccc(F)cc2)c1/C=N\OCc1c(Cl)c(-c2ccc(Cl)cc2)nn1C	5.49
Cc1ccc(Oc2c(/C=N\OCc3c(Cl)c(-c4ccc(F)cc4)nn3C)c(C)nn2C)cc1	5.28
Cc1nn(C)c(Oc2ccc(OC(F)(F)F)cc2)c1/C=N\OCc1c(Cl)c(-c2ccc(Cl)cc2)nn1C	5.06
Cc1nn(C)c(Oc2ccc(F)cc2)c1/C=N\OCc1c(Cl)c(-c2ccc(F)cc2)nn1C	5.18
COc1cccc2c1C(=O)c1c(O)c3c(c(O)c1C2=O)C[C@@](O)(C(=O)CO)C[C@@H]3O[C@H]1C[C@H](N)[C@H](O)[C@H](C)O1.Cl [DOXORUBICIN HYDROCHLORIDE]	5.57
Cc1nn(C)c(Oc2ccc(Cl)cc2)c1/C=N\OCc1c(Cl)c(-c2ccc(F)cc2)nn1C	5.10
O=c1[nH]cc(F)c(=O)[nH]1 [FLUOROURACIL]	4.42
Cc1nn(C)c(Oc2ccc(Cl)cc2)c1/C=N\OCc1c(Cl)c(-c2ccc(Cl)cc2)nn1C	5.17
Cc1nn(C)c(Oc2ccc(Br)cc2)c1/C=N\OCc1c(Cl)c(-c2ccc(Cl)cc2)nn1C	5.15
COc1ccc(Oc2c(/C=N\OCc3c(Cl)c(-c4ccc(F)cc4)nn3C)c(C)nn2C)cc1	5.69
Cc1ccc(Oc2c(/C=N\OCc3c(Cl)c(-c4ccc(Cl)cc4)nn3C)c(C)nn2C)cc1	5.23
Cc1nn(C)c(Oc2ccc(OC(F)(F)F)cc2)c1/C=N\OCc1c(Cl)c(-c2ccc(F)cc2)nn1C	5.28

Tested on: PC-3
Test: Induction of apoptosis in human PC3 cells
Type: functional, cell-based
Settings: not given

Structure (SMILES)	pIC50
CCOC(=O)c1cc(-c2ccccc2)nn1Cc1ccc(Cl)nc1	4.82

Tested on: SGC-7901
Test: Antiproliferative activity against human SGC7901 cells after 72 hrs by MTT assay
Type: functional, cell-based
Settings: SGC-7901, 72 h
Method in brief: as §1

Structure (SMILES)	pIC50
Cc1nn(C)c(Oc2ccc(F)cc2)c1/C=N\OCc1c(Cl)c(-c2ccc(Cl)cc2)nn1C	5.35
Cc1ccc(Oc2c(/C=N\OCc3c(Cl)c(-c4ccc(F)cc4)nn3C)c(C)nn2C)cc1	5.34
Cc1nn(C)c(Oc2ccc(OC(F)(F)F)cc2)c1/C=N\OCc1c(Cl)c(-c2ccc(Cl)cc2)nn1C	5.49
Cc1nn(C)c(Oc2ccc(F)cc2)c1/C=N\OCc1c(Cl)c(-c2ccc(F)cc2)nn1C	5.15
COc1cccc2c1C(=O)c1c(O)c3c(c(O)c1C2=O)C[C@@](O)(C(=O)CO)C[C@@H]3O[C@H]1C[C@H](N)[C@H](O)[C@H](C)O1.Cl [DOXORUBICIN HYDROCHLORIDE]	5.39
Cc1nn(C)c(Oc2ccc(Cl)cc2)c1/C=N\OCc1c(Cl)c(-c2ccc(F)cc2)nn1C	5.09
O=c1[nH]cc(F)c(=O)[nH]1 [FLUOROURACIL]	4.46
Cc1nn(C)c(Oc2ccc(Cl)cc2)c1/C=N\OCc1c(Cl)c(-c2ccc(Cl)cc2)nn1C	5.12
Cc1nn(C)c(Oc2ccc(Br)cc2)c1/C=N\OCc1c(Cl)c(-c2ccc(Cl)cc2)nn1C	5.22
COc1ccc(Oc2c(/C=N\OCc3c(Cl)c(-c4ccc(F)cc4)nn3C)c(C)nn2C)cc1	5.55
Cc1ccc(Oc2c(/C=N\OCc3c(Cl)c(-c4ccc(Cl)cc4)nn3C)c(C)nn2C)cc1	5.43
Cc1nn(C)c(Oc2ccc(OC(F)(F)F)cc2)c1/C=N\OCc1c(Cl)c(-c2ccc(F)cc2)nn1C	5.53

Tested on: SMMC-7721
Test: Induction of DNA double stranded breaks in human SMMC7721 cells assessed as increase in H2AX phosphorylation at S139 at 0.8 uM after 72 hrs by Western blot analysis
Type: functional, cell-based
Settings: not given
Method in brief: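 SMMC-7721 cells treated with vehicle, compound at 0.2, 0.8 or 3.2 μM, or ADM for 72 h. Lysates immunoblotted for H2AX pS139, p-p53 (Ser15), total p53 and β-actin, with ECL detection. Signals quantified by densitometry relative to β-actin, mean ± SD of three experiments.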

Structure (SMILES)	Activity
COc1cccc2c1C(=O)c1c(O)c3c(c(O)c1C2=O)C[C@@](O)(C(=O)CO)C[C@@H]3O[C@H]1C[C@H](N)[C@H](O)[C@H](C)O1.Cl [DOXORUBICIN HYDROCHLORIDE]	Active

Tested on: HCT-116
Test: Antiproliferative activity against human HCT116 cells after 72 hrs by MTT assay
Type: functional, cell-based
Settings: HCT-116, 72 h
Method in brief: as §1

Structure (SMILES)	pIC50
Cc1nn(C)c(Oc2ccc(F)cc2)c1/C=N\OCc1c(Cl)c(-c2ccc(Cl)cc2)nn1C	5.14
Cc1ccc(Oc2c(/C=N\OCc3c(Cl)c(-c4ccc(F)cc4)nn3C)c(C)nn2C)cc1	5.54
Cc1nn(C)c(Oc2ccc(OC(F)(F)F)cc2)c1/C=N\OCc1c(Cl)c(-c2ccc(Cl)cc2)nn1C	5.52
Cc1nn(C)c(Oc2ccc(F)cc2)c1/C=N\OCc1c(Cl)c(-c2ccc(F)cc2)nn1C	5.10
COc1cccc2c1C(=O)c1c(O)c3c(c(O)c1C2=O)C[C@@](O)(C(=O)CO)C[C@@H]3O[C@H]1C[C@H](N)[C@H](O)[C@H](C)O1.Cl [DOXORUBICIN HYDROCHLORIDE]	5.64
Cc1nn(C)c(Oc2ccc(Cl)cc2)c1/C=N\OCc1c(Cl)c(-c2ccc(F)cc2)nn1C	5.22
O=c1[nH]cc(F)c(=O)[nH]1 [FLUOROURACIL]	4.53
Cc1nn(C)c(Oc2ccc(Cl)cc2)c1/C=N\OCc1c(Cl)c(-c2ccc(Cl)cc2)nn1C	5.33
Cc1nn(C)c(Oc2ccc(Br)cc2)c1/C=N\OCc1c(Cl)c(-c2ccc(Cl)cc2)nn1C	5.23
COc1ccc(Oc2c(/C=N\OCc3c(Cl)c(-c4ccc(F)cc4)nn3C)c(C)nn2C)cc1	5.93
Cc1ccc(Oc2c(/C=N\OCc3c(Cl)c(-c4ccc(Cl)cc4)nn3C)c(C)nn2C)cc1	5.55
Cc1nn(C)c(Oc2ccc(OC(F)(F)F)cc2)c1/C=N\OCc1c(Cl)c(-c2ccc(F)cc2)nn1C	5.64

Tested on: SMMC-7721
Test: Antiproliferative activity against human SMMC7721 cells assessed as inhibition of cell proliferation at 25 uM after 72 hrs by MTT assay relative to control
Type: functional
Settings: SMMC-7721, 72 h
Method in brief: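 Cells in DMEM with 10% FBS, plated at 10^4 cells/mL, adhered overnight. Treated at 25 μM for 72 h. MTT added for the last 4 h, formazan dissolved in DMSO, A570 read. Inhibition expressed as percent of untreated. Mean + SD from three separate measurements.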

Structure (SMILES)	inhibition at 25 µM
CCc1nn(C)c(CO/N=C/c2c(C)nn(C)c2Oc2ccccc2F)c1Cl	< 80%
CCc1nn(C)c(CO/N=C\c2c(C)nn(C)c2Oc2ccc(OC)cc2)c1Cl	< 80%
Cc1nn(C)c(Oc2ccc(F)cc2)c1/C=N\OCc1c(Cl)c(-c2ccc(Cl)cc2)nn1C	80%
Cc1ccc(Oc2c(/C=N\OCc3c(Cl)c(-c4ccc(F)cc4)nn3C)c(C)nn2C)cc1	80%
Cc1nn(C)c(Oc2ccc(OC(F)(F)F)cc2)c1/C=N\OCc1c(Cl)c(-c2ccc(Cl)cc2)nn1C	80%
CCc1nn(C)c(CO/N=C/c2c(C)nn(C)c2Oc2ccc(F)cc2)c1Cl	< 80%
CCc1nn(C)c(CO/N=C/c2c(C)nn(C)c2Oc2ccc(C)cc2)c1Cl	< 80%
CCc1nn(C)c(CO/N=C/c2c(C)nn(C)c2Oc2ccccc2C)c1Cl	< 80%
Cc1nn(C)c(Oc2ccc(F)cc2)c1/C=N\OCc1c(Cl)c(-c2ccc(F)cc2)nn1C	80%
CCc1nn(C)c(CO/N=C/c2c(C)nn(C)c2Oc2cccc(C)c2)c1Cl	< 80%
CCc1nn(C)c(CO/N=C\c2c(C)nn(C)c2Oc2ccccc2OC(F)(F)F)c1Cl	< 80%
CCc1nn(C)c(CO/N=C/c2c(C)nn(C)c2Oc2ccc(Br)cc2)c1Cl	< 80%
COc1cccc2c1C(=O)c1c(O)c3c(c(O)c1C2=O)C[C@@](O)(C(=O)CO)C[C@@H]3O[C@H]1C[C@H](N)[C@H](O)[C@H](C)O1.Cl [DOXORUBICIN HYDROCHLORIDE]	80%
Cc1nn(C)c(Oc2ccc(Cl)cc2)c1/C=N\OCc1c(Cl)c(-c2ccc(F)cc2)nn1C	80%
CCc1nn(C)c(CO/N=C/c2c(C)nn(C)c2Oc2ccc(Cl)cc2)c1Cl	< 80%
CCc1nn(C)c(CO/N=C/c2c(C)nn(C)c2Oc2ccccc2OC)c1Cl	< 80%
Cc1nn(C)c(Oc2ccc(Cl)cc2)c1/C=N\OCc1c(Cl)c(-c2ccc(Cl)cc2)nn1C	80%
Cc1nn(C)c(Oc2ccc(Br)cc2)c1/C=N\OCc1c(Cl)c(-c2ccc(Cl)cc2)nn1C	80%
COc1ccc(Oc2c(/C=N\OCc3c(Cl)c(-c4ccc(F)cc4)nn3C)c(C)nn2C)cc1	80%
Cc1ccc(Oc2c(/C=N\OCc3c(Cl)c(-c4ccc(Cl)cc4)nn3C)c(C)nn2C)cc1	80%
CCc1nn(C)c(CO/N=C/c2c(C)nn(C)c2Oc2cccc(Cl)c2)c1Cl	< 80%
CCc1nn(C)c(CO/N=C\c2c(C)nn(C)c2Oc2ccc(OC(F)(F)F)cc2)c1Cl	< 80%
CCc1nn(C)c(CO/N=C/c2c(C)nn(C)c2Oc2ccc(I)cc2)c1Cl	< 80%
Cc1nn(C)c(Oc2ccc(OC(F)(F)F)cc2)c1/C=N\OCc1c(Cl)c(-c2ccc(F)cc2)nn1C	80%
CCc1nn(C)c(CO/N=C/c2c(C)nn(C)c2Oc2ccccc2Cl)c1Cl	< 80%
